According to ChEMBL document CHEMBL1687916, “Non-nucleoside inhibitors of human adenosine kinase: synthesis, molecular modeling, and biological studies” (J Med Chem, 2011):
Active and inactive are the calls of the source. The rule behind the calls is not given here.

Key:
HL-60 [1] = assay: Induction of apoptosis in human HL60 cells assessed as DNA content at 100 uM after 48 hrs by flow cytometry relative to vehicle-treated; assay type: functional
How it was run: (§1)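 HL-60 cells treated with vehicle (0.1% DMSO) or 25-100 μM compound for 24, 48 or 72 h, harvested by centrifugation, PI-stained for 30 min at 37 C in the dark, and analysed by flow cytometry (10 000 gated events). Cells with under 2N DNA content were scored apoptotic. Three independent experiments.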

HeLa S3 (Homo sapiens) [2] = assay: Growth inhibition of human HeLaS-3 cells pretreated for 2 days measured after 2 days of compound wash out by Burker cell counter
[3] = target: T1, Adenosine deaminase (Bos taurus) (UniProt P56658); assay: Inhibition of bovine ADA at 100 uM by spectrophotometric analysis
T1 sequence (whole entry): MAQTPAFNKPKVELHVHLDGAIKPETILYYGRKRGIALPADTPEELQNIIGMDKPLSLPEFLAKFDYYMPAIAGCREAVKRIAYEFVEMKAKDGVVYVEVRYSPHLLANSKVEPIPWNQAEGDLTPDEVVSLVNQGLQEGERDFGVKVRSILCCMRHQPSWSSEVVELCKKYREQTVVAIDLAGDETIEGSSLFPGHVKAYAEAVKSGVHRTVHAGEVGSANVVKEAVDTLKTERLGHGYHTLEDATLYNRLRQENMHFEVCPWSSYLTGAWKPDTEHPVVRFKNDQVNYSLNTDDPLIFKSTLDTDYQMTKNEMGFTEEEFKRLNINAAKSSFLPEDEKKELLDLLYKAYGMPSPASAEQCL
How it was run: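 Adenosine deaminase assayed at 30 C with 50 μM Ado, 50 mM potassium phosphate pH 7.2 and 0.3 nM enzyme. Deamination was followed as A262 change over 2 min. Compound tested at 100 μM, with DMSO at most 4% final and a substrate-free blank. Percent inhibition from two determinations in triplicate.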

HeLa S3 [4] = assay: Cytostatic activity against human HeLaS3 cells at 40 uM after 24 to 48 hrs compound added for every 24 hrs; assay type: functional, cell-based
How it was run: (§2)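 Cells (8 × 10^4) grown at 37 C in DMEM with 10% fetal calf serum, 5 mM L-glutamine and 50 μg/mL gentamycin, with or without 40 μM compound for 3 days. Medium and compound were replaced daily. Cultures were counted every day after trypsinization.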

HL-60 [5] = assay: Induction of apoptosis in human HL60 cells assessed as DNA content at 100 uM after 24 hrs by flow cytometry relative to vehicle-treated; assay type: functional; how it was run: as §1
[6] = Cellular permeability in human HeLaS3 cells assessed as level of [3H]AMP produced at 2.5 to 25 uM by scintillation counter; assay type: ADME, cell-based; settings: hela s3, 25 µM
How it was run: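 HeLaS-3 cells grown in DMEM with fetal calf serum at 37 C, trypsinized, then resuspended at 10^6 cells/mL in serum-free DMEM with compound and 3 μCi [3H]Ado (25 Ci/mmol) at 37 C. Samples taken at 0, 10, 20, 30 and 40 min were spotted on DE-81 filters and washed. [3H]AMP was measured by scintillation counting. Mean of three determinations.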

[7] = Metabolic stability of the compound in human HeLaS3 cell crude extract assessed as compound degradation measured upto 20 hrs pretreated at 40 uM for 3 days; assay type: ADME, cell-based; settings: hela s3, 20 h
How it was run: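 HeLaS-3 cells cultured 3 days with 40 μM compound added fresh every 24 h; crude extract prepared by hypotonic Hepes buffer lysis, dounce homogenization and 10000g spin. Compound (1 mM) was incubated in extract at 37 C for 0, 1, 5 and 20 h, then lyophilized and extracted twice with cold MeOH. Remaining compound was quantified by reverse-phase HPLC.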

HL-60 [8] = assay: Cytotoxicity against human HL60 cells after 72 hrs; assay type: functional, cell-based; settings: HL-60, 72 h
How it was run: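 HL-60 cells (40 000/well) in RPMI-1640 with 10% FBS and penicillin/streptomycin, seeded for 24 h, then exposed to vehicle (0.1% DMSO) or a concentration range for 72 h. AlamarBlue (10% v/v) was added for 4.5 h at 37 C and fluorescence read at ex 544/em 590 nm. Viability is relative to vehicle control; IC50 from dose-response curves; three independent experiments.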

K562 [9] = assay: Growth inhibition of human K562 cells after 7 days by Burker cell counter; assay type: functional; settings: K562, 168 h
How it was run: (§3)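 K562 cells in RPMI 1640 with 10% fetal calf serum, seeded at 5000 cells/mL and held 15 h at 37 C in 5% CO2. Serial compound dilutions were added and cells incubated 7 days. Aliquots were mixed with 0.5% trypan blue; unstained and blue cells were counted on a Bürker chamber. Triplicate points, each count averaged from four determinations.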

K562 [10] = assay: Cytotoxicity against human K562 cells assessed as dead cells after 7 days by Burker cell counter; assay type: functional, cell-based; how it was run: as §3
HeLa S3 [11] = assay: Inhibition of DNA syntheses in human HeLaS3 cells assessed as [3H]thymidine incorporation at 10 uM after 40 mins by scintillation counter; assay type: functional, cell-based
How it was run: (§4)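 HeLaS-3 cells grown in DMEM with fetal calf serum, trypsinized, and resuspended at 10^6 cells/mL in serum-free DMEM at 37 C with 0, 10 or 50 μM compound plus 5 μCi [3H]thymidine (25 Ci/mmol) or [3H]uridine (22 Ci/mmol). Samples at 0-40 min were spotted on GF/C filters, washed in 5% TCA and ethanol, and acid-precipitable radioactivity counted. Mean of three determinations.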

HeLa S3 (Homo sapiens) [12] = assay: Growth inhibition of human HeLaS-3 cells pretreated for 2 days measured after 24 hrs of compound wash out by Burker cell counter
HeLa S3 [13] = assay: Inhibition of RNA syntheses in human HeLaS3 cells assessed as inhibition of [3H]uridine incorporation after 40 mins by scintillation counter; assay type: functional, cell-based; how it was run: as §4
HeLa S3 [14] = assay: Inhibition of DNA syntheses in human HeLaS3 cells assessed as [3H]thymidine incorporation at 50 uM after 40 mins by scintillation counter; assay type: functional, cell-based; how it was run: as §4
Adenosine kinase = Adenosine kinase (Homo sapiens, UniProt P55263); assay: Inhibition of human adenosine kinase; settings: read-out: IC50
Adenosine kinase, sequence (P55263 whole entry): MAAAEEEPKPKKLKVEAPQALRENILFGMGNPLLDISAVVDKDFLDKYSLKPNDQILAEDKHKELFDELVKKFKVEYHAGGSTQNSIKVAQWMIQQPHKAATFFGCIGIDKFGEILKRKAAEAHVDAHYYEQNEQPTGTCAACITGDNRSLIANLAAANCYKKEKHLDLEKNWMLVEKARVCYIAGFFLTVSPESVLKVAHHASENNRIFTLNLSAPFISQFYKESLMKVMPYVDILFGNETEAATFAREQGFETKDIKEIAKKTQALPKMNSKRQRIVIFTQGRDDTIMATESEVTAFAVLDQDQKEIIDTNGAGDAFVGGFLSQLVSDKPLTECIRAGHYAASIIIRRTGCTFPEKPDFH

Homo sapiens = species on record: Homo sapiens; assay: Cytostatic activity against human Cen3tel cells at 40 uM after 24 to 48 hrs compound added for every 24 hrs; assay type: functional, cell-based; how it was run: as §2
NIH3T3 = assay: Cytotoxicity against mouse 3T3 cells by phenyltetrazolium bromide assay; assay type: functional, cell-based
How it was run: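 Murine 3T3 fibroblasts; proliferation measured by MTT assay, with IC50 reported. Each value is the mean of three determinations; Student's t test, p < 0.05.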

HL-60 [15] = assay: Induction of apoptosis in human HL60 cells assessed as DNA content at 50 uM after 24 hrs by flow cytometry relative to vehicle-treated control; assay type: functional; how it was run: as §1

inhibition [3]: 15%
Drug uptake [6]: Active
Stability [7]: Stable
IC50 (Adenosine kinase): 1.2 µM
Compound: CCC1(c2ccc(CSc3ccccc3)cc2)Oc2ccccc2-n2cccc2C1=O (racemic)
Activity (HL-60 [1]): 90%
growth inhibition (GI) (HeLa S3 (Homo sapiens) [2]): inactive
Activity (HeLa S3 [4]): inactive
Activity (HL-60 [5]): 70%
IC50 (HL-60 [8]): 34.2 µM
GI50 (K562 [9]): 1 µM
Activity (K562 [10]): Not toxic
Activity (HeLa S3 [11]): inactive
growth inhibition (GI) (HeLa S3 (Homo sapiens) [12]): Active
IC50 (HeLa S3 [13]): 50 µM
Activity (HeLa S3 [14]): inactive
Activity (Homo sapiens): inactive
IC50 (NIH3T3): 118 µM
Activity (HL-60 [15]): 44%
